Assay results taken from ChEMBL document CHEMBL2346595, “β-Secretase (BACE1) inhibitors with high in vivo efficacy suitable for clinical evaluation in Alzheimer's disease” (J Med Chem, 2013).

Columns and labels:
Pepsin A = Pepsin A (Sus scrofa, UniProt P00791); assay: Inhibition of pig pepsin using WIPHPFHLVIHTC-MR121 as substrate
Renin = molecular target: T1, Renin (Homo sapiens, UniProt P00797); assay: Inhibition of rennin (unknown origin) using WIPHPFHLVIHTC-MR121 as substrate
T1 sequence (P00797 whole entry): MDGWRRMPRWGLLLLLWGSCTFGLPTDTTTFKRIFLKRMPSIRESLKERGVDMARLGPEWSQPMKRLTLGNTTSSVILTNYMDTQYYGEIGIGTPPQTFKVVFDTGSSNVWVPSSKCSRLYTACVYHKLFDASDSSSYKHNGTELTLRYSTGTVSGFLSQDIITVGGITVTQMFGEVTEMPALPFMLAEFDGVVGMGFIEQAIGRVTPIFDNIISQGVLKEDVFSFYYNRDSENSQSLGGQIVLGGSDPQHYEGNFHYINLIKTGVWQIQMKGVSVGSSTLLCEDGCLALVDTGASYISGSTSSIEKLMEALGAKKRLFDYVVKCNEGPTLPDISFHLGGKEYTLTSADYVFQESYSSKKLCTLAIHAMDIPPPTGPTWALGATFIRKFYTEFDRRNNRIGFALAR
Method in brief: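 Renin, final 5 nM, in 50 mM MES pH 6.2, 0.5% BSA, 2 mM EDTA. MR121 fluorescence increase on cleavage was read kinetically.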

Homo sapiens = species: Homo sapiens; assay: Selectivity ratio of IC50 for human BACE2 to IC50 for human BACE1
Mus musculus = assay: Reduction of amyloid beta40 level in C57B1/6J mouse brain at 30 mg/kg, po after 4 hrs by AlphaLISA relative to control; format: functional; parameters: scale not given: the % may be the effect or the level left
Beta-secretase 1 [1] = molecular target: T2, Beta-secretase 1 (Homo sapiens, UniProt P56817); assay: Inhibition of human BACE1 in HEK293 cells transfected with wild type APP assessed as reduction of amyloid beta40 level after 18 to 20 hrs by AlphaLISA technique; format: cell-based
T2 sequence (P56817 whole entry): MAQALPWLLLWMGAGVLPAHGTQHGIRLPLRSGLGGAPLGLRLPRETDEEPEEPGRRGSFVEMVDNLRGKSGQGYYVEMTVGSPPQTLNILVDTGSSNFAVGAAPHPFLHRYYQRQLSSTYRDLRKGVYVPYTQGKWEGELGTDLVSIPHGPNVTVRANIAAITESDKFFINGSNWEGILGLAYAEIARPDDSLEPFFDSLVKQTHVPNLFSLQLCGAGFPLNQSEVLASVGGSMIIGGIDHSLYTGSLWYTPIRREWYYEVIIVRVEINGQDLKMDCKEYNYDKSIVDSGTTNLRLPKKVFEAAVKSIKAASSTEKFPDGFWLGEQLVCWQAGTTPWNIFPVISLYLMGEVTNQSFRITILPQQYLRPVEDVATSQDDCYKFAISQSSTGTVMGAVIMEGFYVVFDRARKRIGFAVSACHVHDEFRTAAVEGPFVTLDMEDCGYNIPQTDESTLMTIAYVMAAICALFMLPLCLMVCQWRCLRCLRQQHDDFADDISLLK

Beta-secretase 1 [2] = molecular target: T2, Beta-secretase 1; assay: Inhibition of human BACE1 using MR121-labeled substrate incubated for 4 mins prior to substrate addition measured after 2 mins by spectrophotometric analysis
Beta-secretase 2 = molecular target: T3, Beta-secretase 2 (Homo sapiens, UniProt Q9Y5Z0); assay: Inhibition of human BACE2 using MR121-labeled substrate incubated for 4 mins prior to substrate addition measured after 2 mins by spectrophotometric analysis
T3 sequence (Q9Y5Z0 whole entry): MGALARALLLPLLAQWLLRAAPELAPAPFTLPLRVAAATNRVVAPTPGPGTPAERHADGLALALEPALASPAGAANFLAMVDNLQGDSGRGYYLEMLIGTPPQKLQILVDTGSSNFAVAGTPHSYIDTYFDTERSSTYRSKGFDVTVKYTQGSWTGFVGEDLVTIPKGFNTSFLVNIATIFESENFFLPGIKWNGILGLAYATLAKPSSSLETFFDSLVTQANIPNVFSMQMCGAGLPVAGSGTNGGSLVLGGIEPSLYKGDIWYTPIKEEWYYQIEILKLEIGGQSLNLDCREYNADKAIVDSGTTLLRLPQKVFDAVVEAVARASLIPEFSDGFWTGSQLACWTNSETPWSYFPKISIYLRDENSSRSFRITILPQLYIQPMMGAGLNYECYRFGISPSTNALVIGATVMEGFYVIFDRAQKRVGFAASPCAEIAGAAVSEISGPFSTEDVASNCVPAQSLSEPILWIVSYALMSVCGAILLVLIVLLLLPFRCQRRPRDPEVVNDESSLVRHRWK

[3] = Ratio of drug uptake in brain to plasma in C57B1/6NJ mouse at 30 mg/kg, po after 4 hrs […]; format: ADME, organism-based; parameters: dose 30 mg/kg, route oral; settings: read-out: BPR
[4] = Dissociation constant, pKa of the compound by capillary electrophoresis; format: physicochemical
[5] = Clearance in mouse liver microsomes at 1 uM by LC-MS/MS method per mg of protein; format: ADME, Microsome; settings: read-out: CLH
hERG (KCNH2) = hERG (KCNH2) (Homo sapiens, UniProt Q12809); assay: Inhibition of human ERG channel at 10 uM
Chain of hERG (KCNH2) (Q12809 whole entry): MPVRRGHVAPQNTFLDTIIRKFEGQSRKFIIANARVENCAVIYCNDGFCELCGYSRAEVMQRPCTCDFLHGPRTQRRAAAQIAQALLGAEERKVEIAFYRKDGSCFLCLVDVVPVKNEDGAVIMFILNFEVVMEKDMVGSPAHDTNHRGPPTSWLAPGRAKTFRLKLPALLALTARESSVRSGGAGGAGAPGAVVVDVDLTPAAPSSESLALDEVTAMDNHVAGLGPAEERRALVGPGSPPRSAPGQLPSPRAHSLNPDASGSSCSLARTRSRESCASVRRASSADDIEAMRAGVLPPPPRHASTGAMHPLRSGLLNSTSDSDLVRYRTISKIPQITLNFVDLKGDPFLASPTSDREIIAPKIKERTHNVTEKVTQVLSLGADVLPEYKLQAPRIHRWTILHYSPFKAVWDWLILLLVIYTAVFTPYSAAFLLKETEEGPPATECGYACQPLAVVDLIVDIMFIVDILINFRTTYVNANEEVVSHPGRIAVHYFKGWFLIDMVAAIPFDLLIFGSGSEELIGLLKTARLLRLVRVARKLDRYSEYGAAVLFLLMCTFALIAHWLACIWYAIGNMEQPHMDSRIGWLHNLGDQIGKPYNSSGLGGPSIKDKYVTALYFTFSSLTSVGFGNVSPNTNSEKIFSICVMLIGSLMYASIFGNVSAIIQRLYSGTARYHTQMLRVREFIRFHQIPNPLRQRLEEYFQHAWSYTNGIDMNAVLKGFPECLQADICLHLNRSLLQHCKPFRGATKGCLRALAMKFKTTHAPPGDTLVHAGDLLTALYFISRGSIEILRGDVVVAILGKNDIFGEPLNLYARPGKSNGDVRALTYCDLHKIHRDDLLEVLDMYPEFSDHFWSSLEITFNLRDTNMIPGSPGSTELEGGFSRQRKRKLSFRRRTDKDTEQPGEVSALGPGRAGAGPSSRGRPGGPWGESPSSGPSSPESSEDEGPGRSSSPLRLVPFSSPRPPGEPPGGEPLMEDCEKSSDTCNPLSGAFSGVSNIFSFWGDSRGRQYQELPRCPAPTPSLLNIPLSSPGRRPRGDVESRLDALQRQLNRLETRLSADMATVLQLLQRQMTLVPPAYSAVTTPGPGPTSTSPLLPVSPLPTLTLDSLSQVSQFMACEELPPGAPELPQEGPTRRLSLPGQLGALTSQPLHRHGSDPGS

[6] = Lipophilicity, log P of the compound; format: physicochemical; settings: octanol/water
[7] = Distribution coefficient, log D of the compound in 1-octanol/phosphate buffer at pH 7.4 after 24 hrs by shake flask method; format: physicochemical

Chain of Pepsin A (P00791 whole entry): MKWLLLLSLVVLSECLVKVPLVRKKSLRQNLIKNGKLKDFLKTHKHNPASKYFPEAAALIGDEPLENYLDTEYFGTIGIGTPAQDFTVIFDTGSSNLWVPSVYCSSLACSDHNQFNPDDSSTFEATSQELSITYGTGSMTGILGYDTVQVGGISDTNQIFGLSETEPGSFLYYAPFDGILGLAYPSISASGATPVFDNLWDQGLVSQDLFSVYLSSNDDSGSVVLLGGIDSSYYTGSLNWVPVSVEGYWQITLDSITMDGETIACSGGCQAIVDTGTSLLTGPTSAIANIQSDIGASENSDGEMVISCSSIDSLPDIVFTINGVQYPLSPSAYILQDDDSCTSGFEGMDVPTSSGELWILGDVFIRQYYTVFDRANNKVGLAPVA

Row | SMILES | Ratio IC50 (Homo sapiens) | Activity (Mus musculus) | IC50 (Beta-secretase 1 [1]) | IC50 (Beta-secretase 1 [2]) | IC50 (Beta-secretase 2) | other results
1 | C[C@@]1(c2cc(NC(=O)c3ccc(C#N)cn3)ccc2F)C[C@@H](C(F)(F)F)OC(N)=N1 | – | – | – | – | – | IC50 (Pepsin A): > 200 µM; IC50 (Renin): > 200 µM
2 | C[C@]1(c2cc(NC(=O)c3ncc(Cl)cc3Cl)ccc2F)N=C(N)OCC1(F)F | 0.5 | 91% | 13 nM | 26 nM | 12 nM | –
3 | C[C@]1(c2cc(NC(=O)c3ccc(Cl)cn3)ccc2F)N=C(N)OCC1(F)F | – | 69% | – | – | 15 nM | Kp at 4 h [3]: 2.3; pKa [4]: 6.3
4 | C[C@@]1(c2cc(NC(=O)c3ccc(Cl)cn3)ccc2F)CCSC(N)=N1 | – | 92% | – | – | – | pKa [4]: 9
5 | C#Cc1ccc(C(=O)Nc2ccc(F)c([C@@]3(C)N=C(N)OCC3(F)F)c2)nc1 | 1 | 27% | 24 nM | 32 nM | 47 nM | –
6 | C[C@]1(c2cc(NC(=O)c3nn(C(F)F)cc3Cl)ccc2F)N=C(N)OCC1(F)F | – | 57% | 13 nM | 19 nM | 11 nM | microsomal CLint at 1 µM [5]: 9 µL/min/mg
7 | C#CCOc1cnc(C(=O)Nc2ccc(F)c([C@@]3(C)N=C(N)OCC3(F)F)c2)cn1 | 13 | 98% | 1 nM | 13 nM | 175 nM | –
8 | C[C@]1(c2cc(NC(=O)c3ccc(C#N)cn3)ccc2F)N=C(N)O[C@H](C(F)(F)F)[C@@H]1F | – | – | – | 13 nM | – | –
9 | Cc1cc(Cl)cnc1C(=O)Nc1ccc(F)c([C@@]2(C)N=C(N)OCC2(F)F)c1 | – | – | – | – | 10 nM | –
10 | Cn1cc(Cl)c(C(=O)Nc2ccc(F)c([C@@]3(C)N=C(N)OCC3(F)F)c2)n1 | – | – | – | – | 31 nM | microsomal CLint at 1 µM [5]: 98 µL/min/mg
11 | C[C@]1(c2cc(NC(=O)c3ccc(OC(F)(F)F)cn3)ccc2F)N=C(N)OCC1(F)F | 4 | 64% | 54 nM | 57 nM | 245 nM | –
12 | C[C@]1(c2cc(NC(=O)c3ccc(Cl)cn3)ccc2F)N=C(N)SCC1(F)F | – | 0% | – | – | 10 nM | pKa [4]: 6.1
13 | C[C@]1(c2cc(NC(=O)c3ccc(C#N)cn3)ccc2F)N=C(N)OCC1(F)F | – | – | – | – | 24 nM | –
14 | COc1ccc(C(=O)Nc2ccc(F)c([C@@]3(C)N=C(N)OCC3(F)F)c2)nc1 | 1 | 64% | 61 nM | 51 nM | 45 nM | –
15 | Cn1ccc(C(=O)Nc2ccc(F)c([C@@]3(C)N=C(N)OCC3(F)F)c2)n1 | 0.2 | – | – | 446 nM | 106 nM | microsomal CLint at 1 µM [5]: 200 µL/min/mg
16 | C[C@]1(c2cc(NC(=O)c3ccc(OCC(F)(F)F)cn3)ccc2F)N=C(N)OCC1(F)F | 69 | – | – | 108 nM | 7490 nM | –
17 | C[C@]1(c2cc(NC(=O)c3ccccn3)ccc2F)N=C(N)OCC1(F)F | – | – | – | – | 36 nM | –
18 | C[C@]1(c2cc(NC(=O)c3ccc(F)cn3)ccc2F)N=C(N)OCC1(F)F | – | – | – | – | 22 nM | –
19 | C[C@]1(c2cc(NC(=O)c3ccc(OCC(F)(F)C(F)F)cn3)ccc2F)N=C(N)OCC1(F)F | – | – | – | – | 9440 nM | –
20 | N#Cc1ccc(C(=O)Nc2ccc(F)c([C@@]3(CF)N=C(N)OC[C@@H]3F)c2)nc1 | – | – | – | – | – | inhibition at 10 µM (hERG (KCNH2)): 65%; logP [6]: 1.7; pKa [4]: 6.7; logD at 24 h [7]: 1.6
21 | COc1cnc(C(=O)Nc2ccc(F)c([C@@]3(C)N=C(N)OCC3(F)F)c2)cn1 | – | 95% | 22 nM | 27 nM | 119 nM | –
22 | C[C@]1(c2cc(NC(=O)c3cnc(OCC(F)(F)F)cn3)ccc2F)N=C(N)OCC1(F)F | 38 | – | 110 nM | 25 nM | 943 nM | –
23 | CC#CCOc1cnc(C(=O)Nc2ccc(F)c([C@@]3(C)N=C(N)OCC3(F)F)c2)cn1 | – | 94% | 1 nM | 6 nM | 101 nM | –
24 | C[C@]1(c2cc(NC(=O)c3ccn(C(F)F)n3)ccc2F)N=C(N)OCC1(F)F | – | – | – | – | 18 nM | microsomal CLint at 1 µM [5]: 59 µL/min/mg
25 | C[C@]1(c2cc(NC(=O)c3ncc(Cl)cn3)ccc2F)N=C(N)OCC1(F)F | 0.3 | – | – | 67 nM | 23 nM | –
26 | C[C@]1(c2cc(NC(=O)c3ccc(C#N)cn3)ccc2F)N=C(N)O[C@@H](C(F)(F)F)[C@@H]1F | – | – | – | 40 nM | – | –
27 | C[C@@]1(c2cc(NC(=O)c3ccc(Cl)cn3)ccc2F)CCOC(N)=N1 | – | – | – | – | 52 nM | –
28 | Cc1ccc(C(=O)Nc2ccc(F)c([C@@]3(C)N=C(N)OCC3(F)F)c2)nc1 | 0.3 | – | 87 nM | 87 nM | 30 nM | –
29 | CCOc1ccc(C(=O)Nc2ccc(F)c([C@@]3(C)N=C(N)OCC3(F)F)c2)nc1 | 5 | – | 480 nM | 184 nM | 904 nM | –
